What all share (type): functional
The test system of test [1] is Enterococcus faecalis. As to the kind of experiment: In vitro antibacterial activity measured as minimum inhibitory concentration was evaluated on Streptococcus faecalis ATCC 10541 (Sf). Conditions: Enterococcus faecalis, ATCC 10541; read-out: MIC. Put shortly:
(§1)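 Serial 2-fold agar dilution in Mueller Hinton medium, run side by side with reference quinolones. Inoculum 10^5 cfu/mL; compound range 0.007–16 µg/mL.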

The subject of test [2] is Proteus vulgaris. As to the kind of experiment: In vitro antibacterial activity measured as minimum inhibitory concentration was evaluated on proteus vulgaris ATCC 8427 (Pv). The note with it: Proteus vulgaris, ATCC 8427; read-out: MIC. Put shortly: as §1
In test [3] the test system is Staphylococcus aureus. As to the kind of experiment: In vivo efficacy as ED50 against Staphylococcus aureus HS-93 by oral administration in mice. The note with it: Staphylococcus aureus, po; read-out: ED50. Put shortly: (§2)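 Mice, 4 groups of 10, infected intraperitoneally with slightly more than the LD100 of the organism. A single oral dose was given immediately after infection, with four doses (one per group) chosen from in vitro activity. Survival was scored after one week. ED50 (total dose, mg/kg, protecting 50%) was interpolated among group survival rates.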

Test [4] relates to Escherichia coli. As to the kind of experiment: In vivo efficacy as ED50 against Escherichia coli HM-42 by oral administration in mice. The note with it: Escherichia coli, po; read-out: ED50. In outline: as §2
The subject of test [5] is Pseudomonas aeruginosa. As to the kind of experiment: In vitro antibacterial activity measured as minimum inhibitory concentration was evaluated on Pseudomonas aeruginosa ATCC 10145 (Pa). Conditions: Pseudomonas aeruginosa, ATCC 10145; read-out: MIC. Put shortly:
as §1

Test [6] relates to Escherichia coli. As to the kind of experiment: In vitro antibacterial activity measured as minimum inhibitory concentration, was evaluated on Escherichia coli ATCC 23559(Ec). The note with it: Escherichia coli, ATCC 23559; read-out: MIC. In outline: as §1
The subject of test [7] is Pseudomonas aeruginosa. As to the kind of experiment: In vivo efficacy as ED50 against Pseudomonas aeruginosa HS-116 by oral administration in mice. Conditions: Pseudomonas aeruginosa, po; read-out: ED50. Put shortly:
as §2

Test [8] deals with Staphylococcus epidermidis. As to the kind of experiment: In vitro antibacterial activity measured as minimum inhibitory concentration was evaluated on Staphylococcus epidermidis ATCC 155-1 (Se). Conditions: Staphylococcus epidermidis, ATCC 155-1; read-out: MIC. Put shortly:
as §1

Test [9] deals with Bacillus cereus. As to the kind of experiment: In vitro antibacterial activity measured as minimum inhibitory concentration was evaluated on Bacillus cereus ATCC 11778 (Bc). The note with it: Bacillus cereus, ATCC 11778; read-out: MIC. Put shortly: as §1
The test system of test [10] is Bacillus subtilis. As to the kind of experiment: In vitro antibacterial activity measured as minimum inhibitory concentration was evaluated on Bacillus subtilis ATCC 6633(Bs). Conditions: Bacillus subtilis, ATCC 6633; read-out: MIC. Put shortly: as §1
Test [11] concerns Enterobacter cloacae. As to the kind of experiment: In vitro antibacterial activity measured as minimum inhibitory concentration, was evaluated on Enterobacter cloacae ATCC 23355 (Ecl). Conditions: Enterobacter cloacae, ATCC 23355; read-out: MIC.
Test [12] relates to Morganella morganii. As to the kind of experiment: In vitro antibacterial activity measured as minimum inhibitory concentration was evaluated on morganella morganii ATCC 8019 (Mm). Conditions: Morganella morganii, ATCC 8019; read-out: MIC. In outline: as §1
The subject of test [13] is Klebsiella pneumoniae. As to the kind of experiment: In vitro antibacterial activity measured as minimum inhibitory concentration was evaluated on klebsiella pneumoniae ATCC 10031 (Kp). The note with it: Klebsiella pneumoniae, ATCC 10031; read-out: MIC. In outline: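 Serial 2-fold agar dilution in Mueller Hinton medium, run side by side with reference quinolones.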

Test [14] concerns Staphylococcus aureus. As to the kind of experiment: In vitro antibacterial activity measured as minimum inhibitory concentration was evaluated on Staphylococcus aureus ATCC 25178 (Sa). Conditions: Staphylococcus aureus, ATCC 25178; read-out: MIC. In outline:
as §1

Converted amounts (≈) assume the structure as drawn.

One may read the MIC as the least concentration at which growth counts as inhibited. Usually ED50 stands for the dose at which the effect has come halfway, by size or by number of responders.

In the case of `CC1C(N)CN1c1c(F)cc2c(=O)c(C(=O)O)cn(-c3ccc(F)cc3)c2c1F` (stereo unspecified), the MIC is 2 mg/L (≈ 4.96 µM) in test [1], 0.5 mg/L (≈ 1.24 µM) in test [2], 2 mg/L (≈ 4.96 µM) in test [5] and 0.12 mg/L (≈ 0.298 µM) in test [6]. Besides, the ED50 was found to be 5.7 mg/kg in test [3], 2.5 mg/kg in test [4] and 55 mg/kg in test [7].
For `CC1C(N)CN1c1c(F)cc2c(=O)c(C(=O)O)cn(-c3ccc(F)cc3F)c2c1Cl` (stereo unspecified), the minimal inhibitory concentration (MIC) in [8] worked out at 0.06 mg/L (≈ 0.137 µM); in test [5] it was 0.5 mg/L (≈ 1.14 µM); in test [6] it was 0.03 mg/L (≈ 0.0685 µM); in [9], 0.03 mg/L (≈ 0.0685 µM); in test [10], 0.03 mg/L (≈ 0.0685 µM).
In the case of `CCNCC1(C)CN(c2c(F)cc3c(=O)c(C(=O)O)cn4c3c2OC[C@@H]4C)C1`, the MIC in test [1] stood at 2 mg/L (≈ 5.14 µM); in test [2] it was 1 mg/L (≈ 2.57 µM); in test [11], 0.5 mg/L (≈ 1.28 µM); in test [12], 1 mg/L (≈ 2.57 µM); in test [13], 1 mg/L (≈ 2.57 µM); in [8], 0.25 mg/L (≈ 0.642 µM). Further, the minimal inhibitory concentration (MIC) was 0.5 mg/L (≈ 1.28 µM) in [14]; 8 mg/L (≈ 20.5 µM) in test [5]; 0.25 mg/L (≈ 0.642 µM) in [6]; 0.5 mg/L (≈ 1.28 µM) in test [9]; 0.06 mg/L (≈ 0.154 µM) in test [10].
With `CNC1(C)CN(c2c(F)cc3c(=O)c(C(=O)O)cn4c3c2OC[C@@H]4C)C1`, the minimal inhibitory concentration (MIC) in test [1] is 0.5 mg/L (≈ 1.38 µM); in [2] it was 0.5 mg/L (≈ 1.38 µM); in test [11] it was 0.06 mg/L (≈ 0.166 µM); in test [12], 0.06 mg/L (≈ 0.166 µM); in [13], 0.015 mg/L (≈ 0.0415 µM); in test [8], 0.12 mg/L (≈ 0.332 µM). Besides, the MIC in test [14] came out at 0.12 mg/L (≈ 0.332 µM); in [5] it was 1 mg/L (≈ 2.77 µM); in test [6], 0.015 mg/L (≈ 0.0415 µM); in [9], 0.12 mg/L (≈ 0.332 µM); in test [10], 0.06 mg/L (≈ 0.166 µM).
With `Cc1c(F)c(N2C[C@H](N)[C@H]2C)nc2c1c(=O)c(C(=O)O)cn2-c1ccc(F)cc1F`, the minimum inhibitory concentration (MIC) was 0.25 mg/L (≈ 0.598 µM) in test [1]; 1 mg/L (≈ 2.39 µM) in test [2]; 0.12 mg/L (≈ 0.287 µM) in test [11]; 0.25 mg/L (≈ 0.598 µM) in test [12]; 0.12 mg/L (≈ 0.287 µM) in test [13]; 0.06 mg/L (≈ 0.143 µM) in test [8]. Also, the MIC in test [14] worked out at 0.06 mg/L (≈ 0.143 µM); in test [5], 0.5 mg/L (≈ 1.2 µM); in [6], 0.06 mg/L (≈ 0.143 µM); in test [9] it was 0.06 mg/L (≈ 0.143 µM); in test [10], 0.015 mg/L (≈ 0.0359 µM).
In the case of `CCn1cc(C(=O)O)c(=O)c2cc(F)c(N3CC(N)C3C)c(F)c21` (stereo unspecified), the MIC in test [1] came out at 1 mg/L (≈ 2.96 µM); in test [11], 0.06 mg/L (≈ 0.178 µM); in [12] it was 0.06 mg/L (≈ 0.178 µM); in test [5], 1 mg/L (≈ 2.96 µM); in test [6] it was 0.06 mg/L (≈ 0.178 µM); in test [10] it was 0.06 mg/L (≈ 0.178 µM). Also, the ED50 in test [3] was found to be 5.1 mg/kg; in test [4], 4 mg/kg; in test [7] it was 56 mg/kg.
For `CC1C(N)CN1c1cc2c(cc1F)c(=O)c(C(=O)O)cn2C1CC1` (stereo unspecified), the MIC in test [2] worked out at 0.06 mg/L (≈ 0.181 µM); in [11] it was 0.03 mg/L (≈ 0.0905 µM); in [12] it was 0.03 mg/L (≈ 0.0905 µM); in test [13], 0.03 mg/L (≈ 0.0905 µM); in test [6], 0.015 mg/L (≈ 0.0453 µM); in [9], 0.06 mg/L (≈ 0.181 µM). For the same molecule, the minimum inhibitory concentration (MIC) in test [10] was determined as 0.03 mg/L (≈ 0.0905 µM). The ED50 in test [3] is 22.3 mg/kg; in [4], 3.5 mg/kg; in test [7], 108 mg/kg.
On to `C[C@H]1[C@@H](N)CN1c1c(F)cc2c(=O)c(C(=O)O)cn(C3CC3)c2c1F`, for which the minimal inhibitory concentration (MIC) in test [1] stood at 2 mg/L (≈ 5.73 µM); in [2] it was 1 mg/L (≈ 2.86 µM); in test [11] it was 0.25 mg/L (≈ 0.716 µM); in test [12], 0.25 mg/L (≈ 0.716 µM); in [13], 0.25 mg/L (≈ 0.716 µM); in [8], 1 mg/L (≈ 2.86 µM). Moreover, the MIC in [14] turned out to be 0.25 mg/L (≈ 0.716 µM); in [5], 2 mg/L (≈ 5.73 µM); in test [6], 0.25 mg/L (≈ 0.716 µM); in [9], 0.25 mg/L (≈ 0.716 µM); in [10] it was 0.25 mg/L (≈ 0.716 µM).
As for `C[C@H]1COc2c(N3CC(C)(N(C)C)C3)c(F)cc3c(=O)c(C(=O)O)cn1c23`, the minimum inhibitory concentration (MIC) came out at 2 mg/L (≈ 5.33 µM) in test [1]; 0.5 mg/L (≈ 1.33 µM) in [2]; 0.5 mg/L (≈ 1.33 µM) in test [11]; 0.25 mg/L (≈ 0.666 µM) in [12]; 0.12 mg/L (≈ 0.32 µM) in test [13]; 0.12 mg/L (≈ 0.32 µM) in [8]. The MIC was found to be 0.25 mg/L (≈ 0.666 µM) in [14]; 4 mg/L (≈ 10.7 µM) in test [5]; 0.12 mg/L (≈ 0.32 µM) in test [6]; 0.5 mg/L (≈ 1.33 µM) in test [9]; 0.06 mg/L (≈ 0.16 µM) in test [10].

Values taken from ChEMBL document CHEMBL1128288, “7-Azetidinylquinolones as antibacterial agents. 3. Synthesis, properties and structure-activity relationships of the stereoisomers containing a 7-(3-amino-2-methyl-1-azetidinyl) moiety” (J Med Chem, 1995).
